SIAE primary – human SIAE inhibitors, primary screen, biochemical, fluorescence polarization, FP-Rh probe, 1536-well HTS | Sialate O-acetylesterase (Homo sapiens), Q9HAT2 | SIAE FP-Rh probe binding | inhibition, % at 9.66 µM | 0.69% of 370,000 active | AID 1053197, 2014;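 active = inhibition above a cutoff: mean of compounds within the control limits plus 3 SD of those, cut at about 17% in these data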;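 also: 0% = plate median of compound wells and 100% = probe without SIAE protein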
Target sequence (Q9HAT2 whole entry, looked up): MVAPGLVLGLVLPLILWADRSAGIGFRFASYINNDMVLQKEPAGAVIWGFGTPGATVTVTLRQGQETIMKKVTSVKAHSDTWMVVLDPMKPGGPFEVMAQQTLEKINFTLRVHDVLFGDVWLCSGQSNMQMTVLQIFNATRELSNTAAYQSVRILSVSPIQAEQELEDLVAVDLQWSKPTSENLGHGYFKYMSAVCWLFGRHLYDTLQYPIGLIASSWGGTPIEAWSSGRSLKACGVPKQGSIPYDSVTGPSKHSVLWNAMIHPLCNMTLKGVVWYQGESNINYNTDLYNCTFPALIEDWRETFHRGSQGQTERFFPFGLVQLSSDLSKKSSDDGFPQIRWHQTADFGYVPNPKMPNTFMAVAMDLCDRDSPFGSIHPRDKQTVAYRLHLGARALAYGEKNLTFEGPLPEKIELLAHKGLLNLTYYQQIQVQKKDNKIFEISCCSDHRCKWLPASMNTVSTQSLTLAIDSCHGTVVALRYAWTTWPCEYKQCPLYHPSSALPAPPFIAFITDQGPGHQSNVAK
ABHD4 inh – ABHD4 inhibitors, primary screen, biochemical, fluorescence polarization, mouse; (Lyso)-N-acylphosphatidylethanolamine lipase (Mus musculus), Q8VD66; purified mABHD4, FP-Rh probe fluorescence polarization; inhibition, % at 8.92 µM; 0.54% of 370,000 active; AID 720543, 2013;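 active = inhibition exceeding the mean over every tested compound plus 3 SD, cut at about 30% in these data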;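 also: 0% = plate median of compound wells and 100% = S159A mutant with DMSO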
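Assay system: mABHD4 protein; medium: HEPES pH 7.0, NaCl, Pluronic buffer; dosing: 8.92 µM, single dose; schedule: 45 min + 60 min at 25 °C; signal: FP readout, ex 525 nm / em 598 nm; read-out: normalized percent inhibition of probe labeling; repeats: single replicate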
RBBP9 inhibitor – human RBBP9 inhibitors, primary screen, biochemical, fluorescence polarization, FP-Rh probe, HTS; Serine hydrolase RBBP9 (Homo sapiens), O75884; recombinant RBBP9; inhibition, % at 7.94 µM; 0.2% of 220,000 active; AID 1515, 2009;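 active = inhibition above the campaign mean of all tested compounds plus 3 SD, cut at about 14% in these data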;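 also: plate controls were DMSO wells with RBBP9 for no effect and wells lacking RBBP9 protein for full effect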
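System: RBBP9 protein / Quantity: 2.5 µM RBBP9 dispensing solution, before mixing / Also added: Serine-hydrolase probe FP-Rh, 375 nM pre-mixing / Dosing: 7.94 µM single dose, 0.794% DMSO / Timing: enzyme-compound preincubation 30 min, then probe labeling 45 min, 25 °C / Signal: FP readout at 525/598 nm / Controls: DMSO-treated enzyme wells and wells lacking RBBP9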
HTRA1 inh – HTRA1 serine protease inhibitors, primary screen, biochemical, fluorescence polarization, HTS | inhibition, % at 5.96 µM | 0.5% of 340,000 active | recombinant HTRA1, FP-rhodamine activity-based probe | Q92743; in the data active = inhibition above about 36%;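 also: 0% = enzyme with DMSO and 100% = wells lacking enzyme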
mABHD4 conf – ABHD4 inhibitors, retest, confirmation, biochemical, fluorescence polarization, mouse; shares compounds with ABHD4 inh; 55% of 1,800 active; purified mABHD4, FP-Rh probe fluorescence polarization; AID 720658, 2013; inhibition, % at 8.92 µM;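 active = mean inhibition across replicates above the hit cutoff set in the primary screen, cut at about 30% in these data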;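 also: 0% = wild-type ABHD4 with DMSO and 100% = catalytically dead S159A mutant with DMSO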
An asterisk follows results filed as active; . = no result shown; ! = not active in a repeat. Shown are actives, neighbours in structure and some others; about 1.4% of the full set was active somewhere.

SMILES	SIAE primary	ABHD4 inh	RBBP9 inhibitor	HTRA1 inh	mABHD4 conf
COc1cccc(NC(=O)C2CCN(S(=O)(=O)c3ccc4[nH]c(=O)oc4c3)CC2)c1	-7	42*	.	2	43*
CC1CCN(c2ccccc2NC(=O)c2ccc(N3CCOCC3)c([N+](=O)[O-])c2)CC1	-3	5	2	-4	.
Oc1cccc(-c2sc3ccccc3c2-c2ccc(OCCN3CCCCC3)cc2)c1	-4	16	.	.	.
COc1ccc(/C=N/NC(=S)Nc2ccccc2[N+](=O)[O-])cc1O	-1	44*	2	16	24
CN1c2ccccc2Sc2cc(N)ccc21	9	37*	.	23	63*
CCCCOCCCNC(=O)C[C@H]1C[C@@]2(C(=O)OC)C(=C[C@H](C(C)C)O[C@@H]2C2CC2)N(Cc2cccc3ccccc23)C1=O	-4	-6	.	.	.
CC1=CC(=O)C(C2CCCCC2)=C/C1=N\OS(=O)(=O)c1ccccc1	3	11	.	.	.
CC(C)C[C@H](NC(=O)c1cccs1)C(=O)N1CCC[C@H]1C(=O)NCc1ccccc1	-5	-2	.	.	.
CCCc1nc2c(C)cc(Br)cn2c1Cc1ccccc1OC	3	-4	.	.	.
O=C(Nc1ccc(C(F)(F)F)cc1)OC1CCC12CCC(c1ccccc1)CC2 (configuration not stated)	2	-17	.	.	.
O=C1NCN(c2ccccc2)C12CCN(CCCC(c1ccc(F)cc1)c1ccc(F)cc1)CC2	3	32*	4	-10	37*
CCN(CC(=O)Nc1ccc2c(c1)OCCO2)CC(=O)Nc1ccccc1C(F)(F)F	5	32*	.	3	7
COc1cc(/C=C2/C(=O)NN(c3cccc(Cl)c3)C2=O)cc(OC)c1O	9	36*	.	6	16
c1ccc2c(c1)Nc1cc3ccccc3cc1S2	1	10	-10	6	.
CCCCn1c(N)c(N(CC(C)C)C(=O)c2ccc(N3C(=O)CCC3=O)cc2)c(=O)[nH]c1=O	2	35*	.	-2	4
COc1ccc(CCNC(=O)c2ccccc2NS(=O)(=O)c2cc(C(=O)O)ccc2OC)cc1	-14	33*	.	-4	24
COC(=O)c1oc2ccccc2c1NC(=O)c1ccccc1O	3	-14	5	-7	.
CCOC(=O)CC[C@@H]1CC[C@]2(CCCN(C(=O)c3cccnc3)C2)O1	0	3	.	.	.
CC(C)N1CC2(CC(c3ccccc3C(F)(F)F)=NO2)CN1C(=O)c1ccc(C(C)(C)C)cc1 (configuration not stated)	-7	53*	.	-27	43*
CC1CC(C)CN(C(C(=O)NC2CCCCC2)c2ccnc3ccccc23)C1 (configuration not stated)	8	1	.	.	.
O=C(O)c1[nH]c2ccccc2c1C(c1cc(Br)ccc1O)c1c(C(=O)O)[nH]c2ccccc12	4	43*	.	1	47*
COc1ccc2nc(-n3c(O)c(C4=c5ccccc5=NC4=O)[nH]c3=S)sc2c1	3	52*	-1	30	169*
Cc1ccc(NC(=S)NNc2ccc([N+](=O)[O-])cc2S(=O)(=O)Nc2ccccc2C(=O)O)cc1C	14	46*	0	15	85*
COc1ccc(C(C)(NC(C)=O)c2nc(-c3cccc(C(=O)O)c3)cs2)cc1 (configuration not stated)	8	-3	.	.	.
Cc1cc(NS(=O)(=O)c2ccc3c(c2)CCC(=O)N3)ccc1Cl	6	-15	.	.	.
SMILES	SIAE primary	ABHD4 inh	RBBP9 inhibitor	HTRA1 inh	mABHD4 conf
Nc1cc(SCc2ccc(Cl)cc2Cl)ncn1	-2	-3	.	-11	.
CCCC[C@@H]1C(=O)N2N=C(c3ccccc3)c3ccccc3[C@H]2N2N=C(c3ccccc3)c3ccccc3[C@@H]12	7	2	.	.	.
COC(=O)N/N=C/c1cc(N=Nc2ccccc2Cl)ccc1O	-12	2	-6	5	.
COc1cc(CNc2ccc(N3CCCC3)cc2)ccc1OCc1ccccc1	10	24	-6	28	.
CCCC(=O)Nc1nc(C)c(-c2csc(Nc3cc(OC)ccc3OC)n2)s1	3	32*	-6	30	58*
CCCCCCn1c(-c2ccc(Cl)cc2Cl)csc1=Nc1ccccc1	-8	4	.	.	.
CCN(CC)S(=O)(=O)c1cccc(C(=O)N/N=C/c2cc(OC)c(O)c(OC)c2)c1	0	0	-4	2	.
CN(C)C1=NCCN1CCCC1CCCCC1	1	3	.	4	.
COc1cc(Cl)cc(C(c2c(C(=O)O)[nH]c3ccccc23)c2c(C(=O)O)[nH]c3ccccc23)c1O	7	43*	.	2	55*
O=c1c(O)c(-c2cc(O)c(O)c(O)c2)oc2cc(O)cc(O)c12	56*	42*	.	17	48*
CC1OC2CC(=O)OC2C2=C1C(=O)c1c(O)cccc1C2=O (configuration not stated)	13	38*	.	.	35*
Cc1ccc(Nc2nc(C3CC3)cs2)cc1	.	.	-8	.	.
O=c1c(-c2ccco2)nc2ccccc2n1C(c1ccccn1)c1nc2ccccc2[nH]1 (configuration not stated)	5	38*	.	.	4
COc1ccccc1C(CNC(=O)c1ccc(C)c(S(=O)(=O)N2CCCCC2)c1)N1CCCC1 (configuration not stated)	-2	-7	.	1	.
C/C(=N\Nc1nc2ccccc2[nH]1)c1ccccn1	4	36*	.	27	21
O=C(CN1CCN(c2ccc(O)cc2)CC1)Nc1ccccc1C(=O)NCCc1ccccc1	10	32*	.	27	21
CN(C)c1ccc(N=C/C=C2\N(C)c3ccccc3C2(C)C)cc1	-4	32*	9	19	8
COC(=O)[C@H](CC(C)C)N(CCc1cn(Cc2ccccc2)nn1)S(=O)(=O)c1ccccc1Br	-2	3	.	.	.
COc1ccc(NC(=O)c2sc(NC(=O)COc3ccccc3)nc2C)cc1	-9	50*	-3	-5	60*
O=C(NCc1ccc(F)cc1)c1cccnc1C(=O)O	-1	3	.	2	.
CC(=O)C1C(=O)c2c(cccc2[N+](=O)[O-])C1=Nc1cccc(Cl)c1 (configuration not stated)	8	36*	8	14	61*
COc1ccc(OC)c(NC(=O)C(=O)/C=C(\O)c2cc(OC)ccc2OC)c1	1	35*	1	13	2
